Measured values of several laboratories.
Target: Dual specificity tyrosine-phosphorylation-regulated kinase 2 (DYRK2, Homo sapiens, UniProt Q92630)
One construct used (Q92630 1-601): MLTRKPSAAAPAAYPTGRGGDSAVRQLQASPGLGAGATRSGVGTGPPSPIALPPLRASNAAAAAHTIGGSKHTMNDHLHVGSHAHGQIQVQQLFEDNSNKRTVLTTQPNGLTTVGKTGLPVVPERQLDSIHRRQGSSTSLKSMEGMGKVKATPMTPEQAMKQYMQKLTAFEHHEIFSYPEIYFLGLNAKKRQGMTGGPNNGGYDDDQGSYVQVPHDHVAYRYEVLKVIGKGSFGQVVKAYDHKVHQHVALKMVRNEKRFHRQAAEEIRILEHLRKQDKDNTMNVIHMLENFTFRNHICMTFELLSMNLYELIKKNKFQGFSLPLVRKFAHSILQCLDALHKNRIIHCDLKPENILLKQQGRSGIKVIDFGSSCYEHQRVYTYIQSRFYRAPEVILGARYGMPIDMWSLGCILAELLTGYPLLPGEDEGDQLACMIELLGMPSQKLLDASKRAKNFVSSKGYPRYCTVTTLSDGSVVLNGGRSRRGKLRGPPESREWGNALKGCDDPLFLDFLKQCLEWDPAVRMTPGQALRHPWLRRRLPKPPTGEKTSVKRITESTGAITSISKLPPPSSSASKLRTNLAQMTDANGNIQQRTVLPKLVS

SMILES	test	setting	measurement	result
O=C(O)c1ccc2c(c1)nc(Nc1cccc(F)c1)c1ccncc12	enzyme activity, inhibitor, radiometric	1 µM	remaining activity	13%
C[C@@H]1CN(c2cc(-c3n[nH]c4ccc(OC5(C)CC5)cc34)ncn2)C[C@H](C)O1	cell-free assay, competition with immobilised ligand	0.1 µM	remaining binding	98%
N#Cc1cccc(Nc2nc3cc(C(=O)O)ccc3c3cncnc23)c1	enzyme activity, inhibitor, radiometric	1 µM	remaining activity	55%
Cc1c[nH]c2nccc(Oc3c(F)cc(Nc4cc(Cl)nc(N)n4)cc3F)c12	cell-free assay, competition with immobilised ligand	0.1 µM	remaining binding	100%
FC(F)(F)Oc1cccc(-c2cnc3ccc(-c4ccncc4)nn23)c1	enzyme activity, inhibitor, radiometric	5 µM	activity vs control	46%
CCN(CC)CCNC(=O)c1c(C)[nH]c(/C=C2\C(=O)Nc3ccc(F)cc32)c1C	enzyme activity, inhibitor	0.3 µM	inhibition	-5%
O=C(O)c1ccc2c(c1)nc(NCCc1cccc(Cl)c1)c1ncncc12	enzyme activity, inhibitor, radiometric	1 µM	remaining activity	76%
Cc1cc(NC(=O)c2cccc(S(F)(F)(F)(F)F)c2)cc(-n2ccn3nc(-c4cccnc4)cc23)c1	cell-free assay, competition with immobilised ligand	1 µM	remaining binding	100%
CS(=O)(=O)CCNCc1ccc(-c2ccc3ncnc(Nc4ccc(OCc5cccc(F)c5)c(Cl)c4)c3c2)o1	cell-free assay	0.5 µM	remaining signal	102%
CNC(=O)c1cc(Oc2ccc(NC(=O)Nc3ccc(Cl)c(C(F)(F)F)c3)cc2)ccn1	enzyme activity, inhibitor	0.3 µM	inhibition	-3%
Cc1cc(C)c(-n2ccn3nc(-c4cccnc4)cc23)cc1NC(=O)c1cc(C#N)cc(S(F)(F)(F)(F)F)c1	cell-free assay, competition with immobilised ligand	0.1 µM	remaining binding	82.5%
Cn1cncc1C1=CN(c2ncnc3[nH]cnc23)CCS1	enzyme activity, inhibitor, radiometric	50 nM	inhibition	20.6%
O=C(O)c1ccc2c(c1)nc(NCCc1cccc(Cl)c1)c1ccncc12	enzyme activity, inhibitor, radiometric	1 µM	remaining activity	29%
O=C(Nc1cccnn1)N1CC(C/C=C/c2cncc(Oc3ccc(C(F)(F)F)cn3)n2)C1	cell-free assay, competition with immobilised ligand	1 µM	remaining binding	81%
O=C(O)c1ccc2c(c1)nc(Nc1ccc(Cl)cc1)c1ncncc12	enzyme activity, inhibitor, radiometric	1 µM	remaining activity	33%
Cc1c(C(=O)O)cc(-c2ccc(C3CCNCC3)cc2)c2ccc(-c3ccc(C(F)(F)F)cc3)cc12	binding, competition with immobilised ligand	1 µM	remaining binding	100%
Nc1ncnc2occ(-c3ccc(NC(=O)Nc4cc(C(F)(F)F)ccc4F)cc3)c12	cell-free assay, inhibitor	20 µM	remaining signal	19%
COc1cc(/C=C/C(=O)CC(=O)/C=C/c2ccc(O)c(OC)c2)ccc1O	enzyme activity, inhibitor	1 µM	activity vs control	5%
C[S+]([O-])c1ccc(-c2nc(-c3ccncc3)c(-c3ccc(F)cc3)[nH]2)cc1 (centres unmarked)	cell-free assay	0.5 µM	remaining signal	98.7%
O=C(O)c1ccc2c(c1)nc(Nc1ccc(F)c(Cl)c1)c1ccncc12	enzyme activity, inhibitor, radiometric	1 µM	remaining activity	5%
